Data set [1] is described as follows: Chemical stability of the compound in neutral pH solution. It is filed as physicochemical.
A short description of data set [2]: Chemical Stability of the compound in pH 1 solution. Particulars: buffer; call rule not given here. It counts as physicochemical.
Data set [3] is described as follows: Cmax in Sprague-Dawley rat at 10 mg/kg, po after 24 hrs by LC/MS/MS method. It is filed as ADME, organism-based. More on the design: dose 10 mg/kg, route oral. Particulars: in vivo.
Data set [4] in a line: Cmax in Sprague-Dawley rat at 1 mg/kg, po after 24 hrs by LC/MS/MS method. It is filed as ADME, organism-based. The arrangement: dose 1 mg/kg, route oral. Particulars: in vivo.
Data set [5] in a line: Cmax in Sprague-Dawley rat at 100 mg/kg, po after 24 hrs by LC/MS/MS method. More on the design: dose 100 mg/kg, route oral. Particulars: in vivo. It is filed as ADME, organism-based.
The nature of data set [6]: AUC in Sprague-Dawley rat at 1 mg/kg, po after 24 hrs by LC/MS/MS method. It is filed as ADME, organism-based. More on the design: time < 24 hr, dose 1 mg/kg, route oral. As to conditions: in vivo.
Data set [7] is described as follows: AUC in Sprague-Dawley rat at 10 mg/kg, po after 24 hrs by LC/MS/MS method. It counts as ADME, organism-based. The arrangement: time < 24 hr, dose 10 mg/kg, route oral. Particulars: in vivo.
The nature of data set [8]: AUC in Sprague-Dawley rat at 100 mg/kg, po after 24 hrs by LC/MS/MS method. More on the design: time < 24 hr, dose 100 mg/kg, route oral. It counts as ADME, organism-based. Particulars: in vivo.
Data set [9] is described as follows: Bioavailability in Sprague-Dawley rat at 1 mg/kg, po after 24 hrs by LC/MS/MS method. It is filed as ADME, organism-based. Particulars: in vivo.
Data set [10] is described as follows: Bioavailability in Sprague-Dawley rat at 10 mg/kg, po after 24 hrs by LC/MS/MS method. It counts as ADME, organism-based. As to conditions: in vivo.
In data set [11] the test system is Rattus norvegicus. Put plainly: Bioavailability in Sprague-Dawley rat at 100 mg/kg, po after 24 hrs by LC/MS/MS method. As to conditions: in vivo. It is filed as ADME, organism-based.
Data set [12] in a line: Cmax in cynomolgus monkey at 10 mg/kg, po after 24 hrs by LC/MS/MS method. It counts as ADME, organism-based, Macaca fascicularis. The arrangement: dose 10 mg/kg, route oral. Particulars: in vivo.
Data set [13] is described as follows: AUC in cynomolgus monkey at 10 mg/kg, po after 24 hrs by LC/MS/MS method. It is filed as ADME, organism-based, Macaca fascicularis. More on the design: dose 10 mg/kg, time < 24 hr, route oral. Particulars: in vivo.
Data set [14] is described as follows: Bioavailability in cynomolgus monkey at 10 mg/kg, po after 24 hrs by LC/MS/MS method. It is filed as ADME, organism-based, Macaca fascicularis. As to conditions: in vivo.
Data set [15] deals with Rattus norvegicus. Description: Inhibition of LPS-induced TNFalpha level in Lewis rat at 0.03 to 10 mg/kg, po dosed 1 hr before LPS challenge and measured 90 mins post LPS challenge by ELISA method. It is filed as functional. The method, boiled down: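 Male Lewis rats (200-250 g) dosed orally 1 h before IP injection of 10ug E. coli O111:B4 LPS in 1.0 mL sterile saline; prodrug as suspension in 0.75% Methocel, 0.1% Tween 80, parent in PEG 300, controls given vehicle. Blood taken 90 min after LPS; serum TNF measured by ELISA; ED50 expressed as parent equivalent.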
(In general: ELISA stands for enzyme-linked immunosorbent assay.)

Data set [16] relates to Rattus norvegicus. Description: Inhibition of paw swelling in Lewis rat adjuvant arthritis model assessed as reduction in hind paw volume at 1 mg/kg, po bid beginning on day 11 post adjuvant challenge by volume displacement plethysmometry method relative to control. It is filed as functional. As to conditions: 264 h. The gist of the method:
(§1)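 Male Lewis rats given complete Freund's adjuvant on day 1; from day 11 compounds dosed orally BID in 0.5 mL vehicle (prodrug as aqueous suspension in 0.75% Methocel, 0.1% Tween 80; parent in PEG 300). Paw volume measured 3 times per week for rest of study; paw swelling inhibition reported.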

In data set [17] the test system is Rattus norvegicus. Description: Inhibition of paw swelling in Lewis rat adjuvant arthritis model assessed as reduction in hind paw volume at 3 mg/kg, po bid beginning on day 11 post adjuvant challenge by volume displacement plethysmometry method relative to control. It is filed as functional. Particulars: 264 h. The gist of the method: as §1
Data set [18] is described as follows: AUC (0 to 24 hrs) in Lewis rat adjuvant arthritis model at 1 mg/kg, po bid beginning on day 11 post adjuvant challenge. It is filed as ADME, organism-based. More on the design: dose 1 mg/kg, time < 24 hr, route oral. As to conditions: in vivo.
The nature of data set [19]: AUC (0 to 24 hrs) in Lewis rat adjuvant arthritis model at 3 mg/kg, po bid beginning on day 11 post adjuvant challenge. It counts as ADME, organism-based. The arrangement: dose 3 mg/kg, time < 24 hr, route oral. Particulars: in vivo.
The subject of data set [20] is Caco-2. Put plainly: Drug level in apical side of human Caco2 cells assessed as BMS-582949 level incubated at 37 degC for 2 hrs. It counts as ADME, cell-based. As to conditions: caco-2, 2 h. The gist of the method: (§2)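 Compounds loaded on apical side of Caco-2 monolayers and incubated at 37 °C for 2 h; prodrug, intermediate and parent measured on apical and basal sides.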

For data set [21], the system named is Caco-2. Put plainly: Drug level in basal side of human Caco2 cells assessed as BMS-582949 level incubated at 37 degC for 2 hrs. It counts as ADME, cell-based. Particulars: caco-2, 2 h. The method, boiled down: as §2
A short description of data set [22]: Solubility in pH 1.2 solution. As to conditions: buffer.
The nature of data set [23]: Solubility in pH 6.5 solution. As to conditions: buffer.
The target of data set [24] is T1, Liver carboxylesterase (Sus scrofa, UniProt Q29550).
T1 sequence (Q29550 whole entry): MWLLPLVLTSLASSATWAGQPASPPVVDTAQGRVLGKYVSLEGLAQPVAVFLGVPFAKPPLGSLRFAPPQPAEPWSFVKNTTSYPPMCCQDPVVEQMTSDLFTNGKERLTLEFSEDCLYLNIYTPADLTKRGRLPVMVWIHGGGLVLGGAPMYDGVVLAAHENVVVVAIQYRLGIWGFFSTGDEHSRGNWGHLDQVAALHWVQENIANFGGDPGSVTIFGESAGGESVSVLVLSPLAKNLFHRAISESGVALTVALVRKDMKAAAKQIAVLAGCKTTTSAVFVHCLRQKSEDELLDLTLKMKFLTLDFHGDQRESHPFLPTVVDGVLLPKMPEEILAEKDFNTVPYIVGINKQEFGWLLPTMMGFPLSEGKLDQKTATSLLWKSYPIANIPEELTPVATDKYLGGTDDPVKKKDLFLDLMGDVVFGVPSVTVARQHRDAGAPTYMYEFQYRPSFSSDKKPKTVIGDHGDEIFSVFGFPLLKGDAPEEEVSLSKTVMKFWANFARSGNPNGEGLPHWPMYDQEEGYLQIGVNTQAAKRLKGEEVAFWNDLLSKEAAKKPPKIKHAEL
Description: Stability assessed as porcine liver esterase-mediated drug degradation by measuring compound remaining level in pH 7.4 potassium phosphate buffer at 10 uM incubated for 0.25 hrs by LC/MS/MS. Particulars: pig, read-out: Stability. It counts as ADME, tissue-based. The gist of the method: (§3)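 Porcine liver esterase with substrate at 10 µM in 89 mM potassium phosphate pH 7.4, 37 °C. Reaction started by adding compound. Aliquots taken at 0, 15, 30 and 60 min and quenched with acetonitrile. After centrifugation at 4 °C, percent remaining quantified by LC/MS/MS.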

Data set [25] has as its target T1, Liver carboxylesterase. Put plainly: Stability assessed as porcine liver esterase-mediated drug degradation by measuring compound remaining level in pH 7.4 potassium phosphate buffer at 10 uM incubated for 0.5 hrs by LC/MS/MS. It is filed as ADME, tissue-based. As to conditions: pig, read-out: Stability. The gist of the method:
as §3

For data set [26], the target named is T1, Liver carboxylesterase. Description: Stability assessed as porcine liver esterase-mediated drug degradation by measuring compound remaining level in pH 7.4 potassium phosphate buffer at 10 uM incubated for 1 hr by LC/MS/MS. It counts as ADME, tissue-based. Particulars: pig, read-out: Stability. The method, boiled down:
as §3

The nature of data set [27]: Chemical stability of the compound in pH 7.4 potassium phosphate buffer at 10 uM incubated for 0.25 hrs by LC/MS/MS method. It is filed as physicochemical. As to conditions: read-out: Stability. The method, boiled down:
(§4)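 Compound at 10 µM in 89 mM potassium phosphate buffer, pH 7.4, 37 °C, incubated with or without porcine liver esterase; started by compound addition, aliquots at 0, 15, 30, 60 min, acetonitrile added, centrifuged at 4 °C, remaining compound measured by LC/MS/MS.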

Data set [28] in a line: Chemical stability of the compound in pH 7.4 potassium phosphate buffer at 10 uM incubated for 0.5 hrs by LC/MS/MS method. It counts as physicochemical. As to conditions: read-out: Stability. The gist of the method:
as §4

A short description of data set [29]: Chemical stability of the compound in pH 7.4 potassium phosphate buffer at 10 uM incubated for 1 hr by LC/MS/MS method. It is filed as physicochemical. Particulars: read-out: Stability. The gist of the method:
as §4

The test system of data set [30] is Caco-2. Put plainly: Drug level in apical side of human Caco2 cells incubated at 37 degC for 2 hrs. It is filed as ADME, cell-based. As to conditions: caco-2, 2 h. The gist of the method:
as §2

The nature of data set [31]: Stability in pH 1 solution assessed as half-life at 37 degC. It counts as physicochemical.
Data set [32] can be described thus: Stability in pH 3.1 solution assessed as half-life at 37 degC. It counts as physicochemical.
The nature of data set [33]: Stability in pH 7.4 solution assessed as half-life at 37 degC. It counts as physicochemical.
Data set [34] is described as follows: Chemical stability of the compound in acidic pH solution. It counts as physicochemical.

Each structure is given as a SMILES string. ≈ marks a conversion by molar mass, not a printed value.

For `CCCN(C(=O)OCOP(=O)(O)O)C(=O)c1cn2ncnc(Nc3cc(C(=O)NC4CC4)ccc3C)c2c1C`, the Stability entry in data set [1] was “Unstable”; in [2], “Stable”.
For orientation: Cmax means the peak of the concentration-time curve. As a reminder, the AUC is the area under the concentration-time curve, a measure of exposure. The bioavailability is dose-corrected exposure relative to a reference, in per cent. The inhibition in vivo is how much of the control response was suppressed. A word on the solubility: it is the concentration that dissolves in the medium under given conditions. As to `CCCNC(=O)c1cn2ncnc(Nc3cc(C(=O)NC4CC4)ccc3C)c2c1C` [BMS-582949], the Cmax came out at 4300 nM in data set [3], 800 nM in data set [4], 3000 nM in data set [5] and 1000 nM in [12]. The AUC at 24 h stood at 4.2 µM·h in data set [6]; 23 µM·h in data set [7]; 3 µM·h in data set [8]; 7.6 µM·h in [13]; 6.7 µM·h in data set [18]; 25.3 µM·h in data set [19]. The figures for the bioavailability in data set [9], in [10] and in data set [14] were 55%, 31% and 16%, respectively. Moreover, the F in the data set on Rattus norvegicus [11] worked out at 4.3%. For the same compound, the ED50 in the data set on Rattus norvegicus [15] stood at 0.88 mg. Moreover, the inhibition in vivo at 1 mg/kg with Rattus norvegicus [16] was found to be 27%. Further, in the data set on Rattus norvegicus [17], the inhibition in vivo at 3 mg/kg came to 35%. The Drug uptake result with Caco-2 [20] and in the data set with Caco-2 [21] was “Active” each time. For the same compound, the solubility in [22] worked out at 280 µg/mL (≈ 689 µM); in data set [23] it was 3 µg/mL (≈ 7.38 µM).
As for `CCCN(C(=O)OCOC(=O)Cc1ccc(O)cc1)C(=O)c1cn2ncnc(Nc3cc(C(=O)NC4CC4)ccc3C)c2c1C`, the remaining at 0.25 h, 10 µM at Liver carboxylesterase [24] worked out at 8.2%; in [27] it was 100%. In addition, the values for the remaining at 0.5 h, 10 µM (on Liver carboxylesterase [25]; in data set [28]) were 6.9% and 93%, respectively. The figures for the remaining at 1 h, 10 µM (on Liver carboxylesterase [26]; in data set [29]) were 5.8% and 75%, respectively. Moreover, the Drug uptake result in the data set with Caco-2 [30] is “Active”.
As usually defined, the half-life is how long it takes for the measured level to halve. In the case of `CCCNC(=O)c1cn2ncnc(Nc3cc(C(=O)N(COP(=O)(O)O)C4CC4)ccc3C)c2c1C.CCN(C(C)C)C(C)C`, the values for the half-life in [31], in data set [32] and in data set [33] were less than 0.25 h, less than 0.25 h and 257 h, respectively.
Turning to `CCCN(C(=O)OCOC(=O)/C=C/C(=O)O)C(=O)c1cn2ncnc(Nc3cc(C(=O)NC4CC4)ccc3C)c2c1C`, the Stability result in [1] and in data set [34] was “Stable” throughout.
On to `CCCNC(=O)c1cn2ncnc(N(COP(=O)([O-])O)c3cc(C(=O)NC4CC4)ccc3C)c2c1C.[Na+]`, for which the half-life in data set [31] was less than 0.25 h; in data set [32], less than 0.25 h; in data set [33] it was 20 h.
Regarding `CCCN(COP(=O)(O)O)C(=O)c1cn2ncnc(Nc3cc(C(=O)NC4CC4)ccc3C)c2c1C.CCN(C(C)C)C(C)C`, the half-life in [31] is less than 0.25 h; in data set [32] it was less than 0.25 h; in data set [33] it was 54 h.

For the origin of these results see ChEMBL document CHEMBL3621120, “Discovery of ((4-(5-(Cyclopropylcarbamoyl)-2-methylphenylamino)-5-methylpyrrolo[1,2-f][1,2,4]triazine-6-carbonyl)(propyl)carbamoyloxy)methyl-2-(4-(phosphonooxy)phenyl)acetate (BMS-751324), a Clinical Prodrug of p38α MAP Kinase Inhibitor” (J Med Chem, 2015).
